Measurements published in ChEMBL document CHEMBL4364270, “Structure-activity relationship studies on Bax activator SMBA1 for the treatment of ER-positive and triple-negative breast cancer” (Eur J Med Chem, 2019).

Assays:
[1] = system: MDA-MB-231; experiment: Antiproliferative activity against triple negative human MDA-MB-231 cells assessed as reduction in cell growth incubated for 48 hrs by MTT assay; type: functional, cell-based; conditions: MDA-MB-231, 48 h
How it was run: (§1)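 MTT viability: MCF-7 and MDA-MB-231 seeded 1×10^4 cells/well, exposed to DMSO or 0.01-100 μM for 48 h; MTT (5 mg/mL in PBS) added 4 h, formazan dissolved in DMSO, OD 550 nm; quadruplicate wells; IC50 fitted for compounds giving >50% inhibition at 10 µM; at least three independent experiments.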

[2] = system: MCF7; experiment: Antiproliferative activity against ER-positive human MCF7 cells assessed as reduction in cell growth incubated for 48 hrs by MTT assay; type: functional, cell-based; conditions: MCF7, 48 h; how it was run: as §1
[3] = system: MDA-MB-468; experiment: Antiproliferative activity against triple negative human MDA-MB-468 cells assessed as reduction in cell growth incubated for 72 hrs by MTT assay; type: functional, cell-based; conditions: MDA-MB-468, 72 h
How it was run: (§2)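 MTT viability after 72 h exposure at indicated concentrations; cells seeded at 1×10^3 cells/well (T47D, MDA-MB-468, MCF-10A, MCF-7/ADR) in 96-well plates; quadruplicate wells, independently repeated three times; IC50 as mean ± SE of at least three experiments.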

[4] = system: T47D; experiment: Antiproliferative activity against ER-positive human T47D cells assessed as reduction in cell growth incubated for 72 hrs by MTT assay; type: functional, cell-based; how it was run: as §2
[5] = system: MCF-10A; experiment: Antiproliferative activity against human MCF10A cells assessed as reduction in cell growth incubated for 72 hrs by MTT assay; type: functional, cell-based; how it was run: as §2
[6] = system: MCF7; experiment: Antiproliferative activity against ER-positive human MCF7 cells assessed as reduction in cell viability at 10 uM incubated for 48 hrs by MTT assay relative to control; type: functional; conditions: MCF7, 48 h; how it was run: as §1
[7] = Toxicity in mouse xenografted with triple negative human MDA-MB-231 cells assessed as body weight at 40 mg/kg, ip administered once daily for 7 days; type: organism-based; conditions: in vivo, 168 h
How it was run: (§3)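 Female nude mice (6 weeks) given 2.5×10^6 MDA-MB-231 cells in PBS into third mammary fat pad, randomized into four groups; at 200 mm³ tumor volume dosed i.p. daily for 7 days in 50% DMSO/50% PEG vehicle; tumor volume (0.5×L×W²) and body weight measured daily; one-way ANOVA.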

[8] = system: MDA-MB-231; experiment: Antiproliferative activity against triple negative human MDA-MB-231 cells assessed as reduction in cell growth at 10 uM incubated for 48 hrs by MTT assay relative to control; type: functional; conditions: MDA-MB-231, 48 h; how it was run: as §1
[9] = system: MDA-MB-231; experiment: Antitumor activity against triple-negative human MDA-MB-231 cells xenografted in mouse assessed as reduction in tumor growth at 40 mg/kg, ip administered once daily for 7 days; type: functional; conditions: MDA-MB-231, ip, 168 h, read-out: GI; how it was run: as §3
[10] = system: MCF7; experiment: Potency index, ratio of SMBA1 IC50 to compound IC50 for antiproliferative activity against ER-positive human MCF7 cells assessed as reduction in cell growth incubated for 48 hrs by MTT assay; type: functional
[11] = Toxicity in mouse xenografted with triple negative human MDA-MB-231 cells assessed as body weight at 20 mg/kg, ip administered once daily for 7 days; type: organism-based; conditions: in vivo, 168 h; how it was run: as §3
[12] = system: MDA-MB-231; experiment: Potency index, ratio of SMBA1 IC50 to compound IC50 for antiproliferative activity against triple negative human MDA-MB-231 cells assessed as reduction in cell growth incubated for 48 hrs by MTT assay; type: functional
[13] = system: MDA-MB-231; experiment: Antitumor activity against triple-negative human MDA-MB-231 cells xenografted in mouse assessed as reduction in tumor growth at 20 mg/kg, ip administered once daily for 7 days; type: functional; conditions: MDA-MB-231, ip, 168 h, read-out: GI; how it was run: as §3

Row | IC50 [1] | IC50 [2] | Structure (SMILES) | inhibition at 10 µM [6] | inhibition at 10 µM [8] | also measured
1 | 5.6 µM | 8.3 µM | O=[N+]([O-])c1ccc2c(c1)C(=Cc1ccccc1O)c1ccccc1-2 | > 50% | > 50% | IC50 [3]: 16.1 µM; IC50 [4]: 10.4 µM; IC50 [5]: 7.58 µM; Activity [7]: Non-Toxic; inhibition in vivo at 40 mg/kg [9]: 51%
2 | > 10 µM |  | CS(=O)(=O)N1CCN(CCOc2ccccc2C=C2c3ccccc3-c3ccc([N+](=O)[O-])cc32)CC1 |  |  | 
3 | 4.27 µM | 5 µM | O=[N+]([O-])c1ccc2c(c1)C(=Cc1cccnc1N1CCNCC1)c1ccccc1-2 | > 50% | > 50% | 
4 | 6.03 µM | 6.31 µM | NCCOc1ccccc1C=C1c2ccccc2-c2ccc(N)cc21 | > 50% | > 50% | 
5 | > 10 µM | > 10 µM | O=[N+]([O-])c1ccc2c(c1)C(=Cc1ccccc1OCCF)c1ccccc1-2 |  |  | 
6 | 4.87 µM | 3.77 µM | NCCOc1cccc(C=C2c3ccccc3-c3ccc([N+](=O)[O-])cc32)c1 | > 50% | > 50% | 
7 | > 10 µM | > 10 µM | CN(C)CCOc1ccccc1C=C1c2ccccc2-c2ccc([N+](=O)[O-])cc21 |  |  | 
8 | 3.53 µM | 5.45 µM | O=[N+]([O-])c1ccc2c(c1)C(=Cc1ccccc1OC1CCNCC1)c1ccccc1-2 | > 50% | > 50% | 
9 | > 10 µM | > 10 µM | Nc1ccc2c(c1)C(=Cc1ccccc1O)c1ccccc1-2 |  |  | 
10 | > 10 µM | > 10 µM | CN(C)CCNc1ccccc1C=C1c2ccccc2-c2ccc([N+](=O)[O-])cc21 |  |  | 
11 | 3.66 µM | 5.77 µM | NCCCCOc1ccccc1C=C1c2ccccc2-c2ccc([N+](=O)[O-])cc21 | > 50% | > 50% | 
12 | 5.48 µM | 4.26 µM | CNCCOc1ccccc1C=C1c2ccccc2-c2ccc([N+](=O)[O-])cc21 | > 50% | > 50% | 
13 | 5.04 µM | 4.5 µM | CC(C)[C@H](N)COc1ccccc1C=C1c2ccccc2-c2ccc([N+](=O)[O-])cc21 | > 50% | > 50% | 
14 | > 10 µM |  | O=[N+]([O-])c1ccc2c(c1)C(=Cc1cccnc1O)c1ccccc1-2 |  |  | 
15 | > 10 µM | > 10 µM | CC(=O)N1CCN(CCOc2ccccc2C=C2c3ccccc3-c3ccc([N+](=O)[O-])cc32)CC1 |  |  | 
16 | 6.4 µM | 8.47 µM | NCCOc1ccc(C=C2c3ccccc3-c3ccc([N+](=O)[O-])cc32)cc1 | > 50% | > 50% | 
17 | > 10 µM | > 10 µM | CC(C)(C)OC(=O)NCCOc1ccccc1C=C1c2ccccc2-c2ccc([N+](=O)[O-])cc21 |  |  | 
18 | > 10 µM | 9.58 µM | CN1CCN(CCOc2ccccc2C=C2c3ccccc3-c3ccc([N+](=O)[O-])cc32)CC1 | > 50% |  | 

Row | IC50 [1] | IC50 [2] | Structure (SMILES) | inhibition at 10 µM [6] | inhibition at 10 µM [8] | also measured
19 | > 10 µM | > 10 µM | Nc1ccccc1C=C1c2ccccc2-c2ccc([N+](=O)[O-])cc21 |  |  | 
20 | > 10 µM |  | O=[N+]([O-])c1ccc2c(c1)C(=Cc1ccccc1OCCN1CCN(S(=O)(=O)C3CC3)CC1)c1ccccc1-2 |  |  | 
21 | 3.5 µM | 4.97 µM | O=[N+]([O-])c1ccc2c(c1)C(=Cc1ccccc1OCCN1CCNCC1)c1ccccc1-2 | > 50% | > 50% | 
22 | 5.34 µM | 5.13 µM | NCCCOc1ccccc1C=C1c2ccccc2-c2ccc([N+](=O)[O-])cc21 | > 50% | > 50% | 
23 | > 10 µM |  | O=[N+]([O-])c1ccc2c(c1)C(=Cc1ccccc1OCCN1CCOCC1)c1ccccc1-2 |  |  | 
24 | 9.35 µM | 6.13 µM | NCCOCCOc1ccccc1C=C1c2ccccc2-c2ccc([N+](=O)[O-])cc21 | > 50% | > 50% | 
25 | > 10 µM | > 10 µM | COc1ccccc1C=C1c2ccccc2-c2ccc([N+](=O)[O-])cc21 |  |  | 
26 | > 10 µM | > 10 µM | CC(=O)NCCOc1ccccc1C=C1c2ccccc2-c2ccc([N+](=O)[O-])cc21 |  |  | 
27 | > 10 µM |  | O=[N+]([O-])c1ccc2c(c1)C(=Cc1ccccc1OCCO)c1ccccc1-2 |  |  | 
28 | > 10 µM | > 10 µM | O=[N+]([O-])c1ccc2c(c1)C(=Cc1ccccc1Br)c1ccccc1-2 |  |  | 
29 | > 10 µM | > 10 µM | CN1CCN(c2ncccc2C=C2c3ccccc3-c3ccc([N+](=O)[O-])cc32)CC1 |  |  | 
30 | > 10 µM | > 10 µM | NC[C@H](CCl)Oc1ccccc1C=C1c2ccccc2-c2ccc([N+](=O)[O-])cc21 |  |  | 
31 | 8.64 µM | > 10 µM | O=[N+]([O-])c1ccc2c(c1)C(=Cc1ccccc1OCCN1CCCCC1)c1ccccc1-2 |  | > 50% | 
32 | 3.22 µM | 3.81 µM | NCCOc1ccccc1C=C1c2ccccc2-c2ccc([N+](=O)[O-])cc21 | > 50% | > 50% | Ratio IC50 [10]: 1.7 - 2.2; Activity [11]: Non-Toxic; IC50 [3]: 8.73 µM; IC50 [4]: 9.47 µM; Ratio IC50 [12]: 1.7 - 2.2; IC50 [5]: 4.37 µM; inhibition in vivo at 20 mg/kg [13]: 57%
33 | > 10 µM | > 10 µM | Nc1ncccc1C=C1c2ccccc2-c2ccc([N+](=O)[O-])cc21 |  |  | 
34 | > 10 µM | > 10 µM | COc1ncccc1C=C1c2ccccc2-c2ccc([N+](=O)[O-])cc21 |  |  | 
35 | 5.08 µM | 4.66 µM | CC[C@H](N)COc1ccccc1C=C1c2ccccc2-c2ccc([N+](=O)[O-])cc21 | > 50% | > 50% | 
